According to ChEMBL document CHEMBL3352498, “Membrane active phenylalanine conjugated lipophilic norspermidine derivatives with selective antibacterial activity” (J Med Chem, 2014):
In brackets after ≈: the same amount, converted by molar mass. Activity calls are given as the source filed them. The calls are words filed in the database; no cut-off is given here.

Key:
Enterococcus faecium [1] = assay: Antimicrobial activity against Enterococcus faecium ATCC 19634 after 24 hrs by broth microdilution method; format: functional
Klebsiella pneumoniae = assay: Antimicrobial activity against beta-lactam-resistant Klebsiella pneumoniae ATCC 700603 after 24 hrs by broth microdilution method; format: functional
How it was run: (§1)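 Broth microdilution per CLSI, 24 h at 37 °C. Inoculum is a 6 h 37 °C culture diluted to ~10^5 CFU/mL (yeast–dextrose broth for MRSA and K. pneumoniae). 50 μL of 2-fold dilutions in water plus 150 μL bacteria. Read by OD600, triplicates, run at least twice. MIC is taken from a sigmoidal fit as the point where OD equals the bacteria-free control.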

[2] = Hemolytic activity in human erythrocytes after 1 hr by spectrophotometry; format: ADME, cell-based, Erythrocyte
How it was run: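 Fresh heparinised human erythrocytes suspended to 5 vol % in PBS pH 7.4, mixed with serially diluted compound, 1 h at 37 °C; no-compound and 1 vol % Triton X-100 controls. Supernatant A540 after centrifugation gave % hemolysis; triplicates averaged, sigmoidal fit gave HC50.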

Enterococcus faecium [3] = assay: Antimicrobial activity against vancomycin-resistant Enterococcus faecium ATCC 51559 after 24 hrs by broth microdilution method; format: functional; how it was run: as §1
Escherichia coli [4] = assay: Antimicrobial activity against Escherichia coli MTCC 443 after 24 hrs by broth microdilution method; format: functional
How it was run: (§2)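 Broth microdilution per CLSI: 6 h cultures (37 °C) diluted to ~10^5 CFU/mL; 2-fold serial dilutions in sterile water added to bacteria; 24 h at 37 °C; OD600 read. Triplicates, experiment done at least twice; mean OD vs concentration fitted sigmoidally, MIC taken where OD matched the no-bacteria control. E. coli grown in LB broth, S. aureus in yeast–dextrose broth.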

Staphylococcus aureus [5] = assay: Antimicrobial activity against methicillin-resistant Staphylococcus aureus ATCC 33591 after 24 hrs by broth microdilution method; format: functional; how it was run: as §1
Staphylococcus aureus [6] = assay: Antimicrobial activity against Staphylococcus aureus MTCC 737 after 24 hrs by broth microdilution method; format: functional; how it was run: as §2
[7] = Critical micelle concentration of the compound; format: ADME
How it was run: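 Static light scattering at 90° (excitation and emission 400 nm) on compound dissolved at 500 μg/mL in yeast–dextrose broth at room temperature, measured over successive dilutions; cmc taken from the inflection point where intensity rises steeply then falls after a local maximum.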

Staphylococcus aureus [8] = assay: Antimicrobial activity against Staphylococcus aureus MTCC 737 assessed as leakage of K+ at 12 times MIC using PBFI-AM by fluorescence spectroscopy; format: functional, organism-based
[9] = Cytotoxicity against mouse RAW264.7 cells after 1 hr by MTT assay; format: cell-based; details: raw264.7, 1 h
How it was run: (§3)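 RAW 264.7 cells grown in DMEM with 10% FBS to ~70–80% confluency, exposed to serially diluted compound 1 h at 37 °C, 5% CO2; untreated and Triton X-100 controls. MTT (5 mg/mL) 4 h, formazan dissolved in DMSO, OD 570 nm; viability normalised to controls, triplicates, sigmoidal fit for 50% viability.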

Staphylococcus aureus [10] = assay: Antimicrobial activity against Staphylococcus aureus MTCC 737 assessed as increase in MIC measured after 20 passages by broth microdilution method relative to control; format: functional
Staphylococcus aureus [11] = assay: Ratio of MIC for Staphylococcus aureus MTCC 737 after 4 hrs in presence of 50% human serum to MIC for Staphylococcus aureus MTCC 737 after 4 hrs; format: functional
How it was run: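 Compound mixed 1:1 with human serum (50% serum) and held at 37 °C; at 0, 2 and 4 h the mixture was serially 2-fold diluted in 0.9% saline. Activity against S. aureus then tested in triplicate by the standard broth microdilution MIC protocol.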

Escherichia coli [12] = assay: Antimicrobial activity against Escherichia coli MTCC 443 assessed as membrane permeabilization at 12 times MIC by propidium iodide staining method; format: functional, organism-based
Escherichia coli [13] = assay: Antimicrobial activity against Escherichia coli MTCC 443 assessed as leakage of K+ at 12 times MIC using PBFI-AM by fluorescence spectroscopy; format: functional, organism-based
Staphylococcus aureus [14] = assay: Antimicrobial activity against Staphylococcus aureus MTCC 737 after 2 hrs by broth microdilution method in presence of 50% human plasma; format: functional, organism-based
How it was run: (§4)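 Compound mixed 1:1 with fresh human plasma (50% plasma) and held at 37 °C; at 0, 2, 4, 6, 12 and 24 h aliquots were diluted 2-fold in 0.9% saline.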

Staphylococcus aureus [15] = assay: Antimicrobial activity against Staphylococcus aureus MTCC 737 assessed as membrane depolarization at 12 times MIC using DiSC3 by fluorescence spectroscopy; format: functional, organism-based
How it was run: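 Mid-log S. aureus washed and resuspended in 5 mM HEPES, 5 mM glucose, 100 mM KCl (1:1:1); 2 μM DiSC3(5) added, 20 min preincubation.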

Staphylococcus aureus [16] = assay: Antimicrobial activity against Staphylococcus aureus MTCC 737 at sub-MIC measured after 20 passages by broth microdilution method; format: functional, organism-based
Escherichia coli [17] = assay: Antimicrobial activity against Escherichia coli MTCC 443 assessed as increase in MIC measured after 30 passages by broth microdilution method relative to control; format: functional
Staphylococcus aureus [18] = assay: Bactericidal activity against Staphylococcus aureus MTCC 737 assessed as log reduction in CFU/ml at 6 times MIC at 15 mins by time-kill assay relative to control; format: functional
Escherichia coli [19] = assay: Antimicrobial activity against Escherichia coli MTCC 443 at sub-MIC measured after 30 passages by broth microdilution method; format: functional, organism-based
Staphylococcus aureus [20] = assay: Bactericidal activity against Staphylococcus aureus MTCC 737 assessed as log reduction in CFU/ml at 6 times MIC by time-kill assay relative to control; format: functional
Staphylococcus aureus [21] = assay: Antimicrobial activity against Staphylococcus aureus MTCC 737 assessed as membrane permeabilization at 12 times MIC by propidium iodide staining method; format: functional, organism-based
[22] = Cytotoxicity against mouse RAW264.7 cells at 16 ug/ml after 1 hr by MTT assay; format: cell-based; details: raw264.7, 1 h; how it was run: as §3
Staphylococcus aureus [23] = assay: Antimicrobial activity against Staphylococcus aureus MTCC 737 after 4 hrs by broth microdilution method in presence of 50% human plasma; format: functional, organism-based; how it was run: as §4

Row | Molecule | MIC (Enterococcus faecium [1]; ATCC 19634, 24 h) | MIC (Klebsiella pneumoniae; ATCC 700603, 24 h) | HC50 at 1 h [2] | MIC (Enterococcus faecium [3]; ATCC 51559, 24 h) | MIC (Escherichia coli [4]; MTCC 443, 24 h) | MIC (Staphylococcus aureus [5]; ATCC 33591, 24 h) | MIC (Staphylococcus aureus [6]; MTCC 737, 24 h) | further results
1 | CCCCCCCCCCCCCCCC(=O)N(CCCN)CCCN.O=C(O)C(F)(F)F.O=C(O)C(F)(F)F | 2.8 µg/mL | 65 µg/mL | 52 µg/mL | 2.4 µg/mL | 14 µg/mL | 11 µg/mL | 12 µg/mL | 
2 | CCCCCCCCCCCCCCCCCC(=O)N(CCCN)CCCN.O=C(O)C(F)(F)F.O=C(O)C(F)(F)F | 21 µg/mL | 106 µg/mL | 42 µg/mL | 11 µg/mL | 26 µg/mL | 19 µg/mL | 21 µg/mL | 
3 | CCCCCCCCCCCC(=O)N(CCCN)CCCN.O=C(O)C(F)(F)F.O=C(O)C(F)(F)F | 62 µg/mL | 163 µg/mL | 107 µg/mL | 57 µg/mL | 108 µg/mL | 53 µg/mL | 45 µg/mL | 
4 | CN[C@H](CC(C)C)C(=O)N[C@H]1C(=O)N[C@@H](CC(N)=O)C(=O)N[C@H]2C(=O)N[C@H]3C(=O)N[C@H](C(=O)N[C@H](C(=O)O)c4cc(O)cc(O)c4-c4cc3ccc4O)[C@H](O)c3ccc(c(Cl)c3)Oc3cc2cc(c3O[C@@H]2O[C@H](CO)[C@@H](O)[C@H](O)[C@H]2O[C@H]2C[C@](C)(N)[C@H](O)[C@H](C)O2)Oc2ccc(cc2Cl)[C@H]1O [VANCOMYCIN] | 0.8 µg/mL (≈ 0.552 µM) |  |  | > 1000 µg/mL |  | 0.8 µg/mL (≈ 0.552 µM) | 0.8 µg/mL (≈ 0.552 µM) | 
5 | N[C@@H](Cc1ccccc1)C(=O)NCCCN(CCCNC(=O)[C@@H](N)Cc1ccccc1)C(=O)[C@@H](N)Cc1ccccc1.O=C(O)C(F)(F)F.O=C(O)C(F)(F)F.O=C(O)C(F)(F)F | > 250 µg/mL | > 250 µg/mL |  | > 250 µg/mL | > 250 µg/mL |  | > 250 µg/mL | 
6 | CCCCCCCCCC(=O)N(CCCNC(=O)[C@@H](N)Cc1ccccc1)CCCNC(=O)[C@@H](N)Cc1ccccc1.O=C(O)C(F)(F)F.O=C(O)C(F)(F)F | 29 µg/mL | 57 µg/mL | 187 µg/mL | 14 µg/mL | 19 µg/mL | 20 µg/mL | 15 µg/mL | CMC [7]: 156 µg/mL
7 | COLISTIN |  |  |  |  |  |  |  | MIC (Enterococcus faecium [1]): > 250 µg/mL; MIC (Klebsiella pneumoniae): 1.5 µg/mL; MIC (Enterococcus faecium [3]): > 250 µg/mL; MIC (Escherichia coli [4]): 0.5 µg/mL; MIC (Staphylococcus aureus [5]): 68 µg/mL; MIC (Staphylococcus aureus [6]): 25 µg/mL
8 | CCCCCCCCCCCC(=O)N(CCCNC(=O)[C@H](N)Cc1ccccc1)CCCNC(=O)[C@H](N)Cc1ccccc1.O=C(O)C(F)(F)F.O=C(O)C(F)(F)F | 2.8 µg/mL | 6.5 µg/mL | 209 µg/mL | 2.4 µg/mL | 10 µg/mL | 4.2 µg/mL | 3.5 µg/mL | Activity (Staphylococcus aureus [8]): Active; Activity [9]: Non-toxic; fold change (FC) (Staphylococcus aureus [10]): 800; fold change (FC) (Staphylococcus aureus [11]): 2; Activity (Escherichia coli [12]): Active; Activity (Escherichia coli [13]): Active; Activity (Staphylococcus aureus [14]): Active; Activity (Staphylococcus aureus [15]): Active; Activity (Staphylococcus aureus [16]): Active; fold change (FC) (Escherichia coli [17]): 250; FC (Staphylococcus aureus [18]): 3; Activity (Escherichia coli [19]): Active; FC (Staphylococcus aureus [20]): 3; Activity (Staphylococcus aureus [21]): Active; CMC [7]: 40 µg/mL; Activity [22]: Non-toxic; Activity (Staphylococcus aureus [23]): Active
